This passage reports Ratio Ki and Ki results from ChEMBL document CHEMBL1152266, “Synthesis of 3,6-diazabicyclo[3.1.1]heptanes as novel ligands for neuronal nicotinic acetylcholine receptors” (Bioorg Med Chem Lett, 2008).

By Ki is commonly meant the equilibrium dissociation constant of an inhibitor or competing ligand from its target. Low readings indicate tighter binding, high ones weaker binding.

Assay [1] is filed under the species Rattus norvegicus. Briefly: Selectivity ratio of Ki for rat alpha7 nAChR to Ki for rat alpha4beta2 nAChR.
For assay [2], the target named is Neuronal acetylcholine receptor; alpha4/beta2 (Rattus norvegicus, UniProt P09483+P12390). Briefly: Displacement of [3H]epibatidine form alpha4beta2 nAChR in rat cortex. Put shortly:
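Radioligand binding in rat cortex tissue using [³H]-epibatidine to label α4β2 sites. Ki reported as the mean (% coefficient of variation) of three independent determinations.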
(Loss of bound radioactivity is the signal in a displacement assay; it reports binding, not function.)

For assay [3], the target named is Neuronal acetylcholine receptor subunit alpha-7 (Rattus norvegicus, UniProt Q05941). Briefly: Displacement of [3H]alpha-bungarotoxin form alpha7 nAChR in rat cortex.
Sequence of Neuronal acetylcholine receptor subunit alpha-7 (Q05941 whole entry): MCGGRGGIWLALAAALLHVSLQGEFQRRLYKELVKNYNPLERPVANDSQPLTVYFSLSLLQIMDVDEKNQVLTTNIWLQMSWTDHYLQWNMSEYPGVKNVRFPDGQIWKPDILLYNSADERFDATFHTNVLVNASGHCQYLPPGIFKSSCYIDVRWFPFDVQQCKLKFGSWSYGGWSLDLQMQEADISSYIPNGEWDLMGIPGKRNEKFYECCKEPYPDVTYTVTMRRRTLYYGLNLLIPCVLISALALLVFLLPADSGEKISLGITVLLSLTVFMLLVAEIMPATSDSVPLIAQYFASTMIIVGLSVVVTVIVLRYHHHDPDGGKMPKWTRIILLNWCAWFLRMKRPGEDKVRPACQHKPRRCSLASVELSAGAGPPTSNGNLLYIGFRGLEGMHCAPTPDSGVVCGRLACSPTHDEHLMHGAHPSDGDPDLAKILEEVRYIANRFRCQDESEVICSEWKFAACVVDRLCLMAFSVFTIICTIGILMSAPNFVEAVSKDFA

Sequence of Neuronal acetylcholine receptor; alpha4/beta2 (P09483 whole entry): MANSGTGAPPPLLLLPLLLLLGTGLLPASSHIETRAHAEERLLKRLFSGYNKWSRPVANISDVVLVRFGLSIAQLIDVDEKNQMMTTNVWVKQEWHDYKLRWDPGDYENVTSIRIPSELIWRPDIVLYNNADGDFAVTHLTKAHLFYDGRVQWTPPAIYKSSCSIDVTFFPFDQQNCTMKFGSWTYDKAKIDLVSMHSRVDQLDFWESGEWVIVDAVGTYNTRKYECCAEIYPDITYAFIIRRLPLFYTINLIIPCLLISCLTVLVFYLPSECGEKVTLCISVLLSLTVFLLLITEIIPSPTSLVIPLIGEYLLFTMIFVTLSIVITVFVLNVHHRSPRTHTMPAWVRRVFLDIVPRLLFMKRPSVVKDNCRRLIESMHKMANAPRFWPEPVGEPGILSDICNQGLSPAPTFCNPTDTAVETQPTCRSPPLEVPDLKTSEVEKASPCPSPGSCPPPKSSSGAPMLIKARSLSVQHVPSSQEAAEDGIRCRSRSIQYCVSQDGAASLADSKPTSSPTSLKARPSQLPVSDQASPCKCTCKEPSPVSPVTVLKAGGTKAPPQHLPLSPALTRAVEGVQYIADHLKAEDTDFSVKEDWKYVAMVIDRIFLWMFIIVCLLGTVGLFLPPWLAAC
Sequence of Neuronal acetylcholine receptor; alpha4/beta2 (P12390 whole entry): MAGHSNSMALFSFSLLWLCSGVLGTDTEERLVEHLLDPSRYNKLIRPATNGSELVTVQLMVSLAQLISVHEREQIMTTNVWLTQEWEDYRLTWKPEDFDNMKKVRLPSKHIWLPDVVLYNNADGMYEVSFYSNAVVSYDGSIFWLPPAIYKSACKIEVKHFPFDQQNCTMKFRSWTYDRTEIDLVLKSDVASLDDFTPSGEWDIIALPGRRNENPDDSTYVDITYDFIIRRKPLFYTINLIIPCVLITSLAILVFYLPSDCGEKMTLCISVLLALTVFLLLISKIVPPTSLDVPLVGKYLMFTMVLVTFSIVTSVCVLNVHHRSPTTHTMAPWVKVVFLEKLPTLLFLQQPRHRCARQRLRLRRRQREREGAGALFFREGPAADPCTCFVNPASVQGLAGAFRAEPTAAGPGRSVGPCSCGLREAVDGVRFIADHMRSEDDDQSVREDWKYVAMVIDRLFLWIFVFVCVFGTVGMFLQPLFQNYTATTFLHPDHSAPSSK

Regarding `Clc1ccc(N2CC3CC(C2)N3)cn1`, in assay [1], the Ratio Ki turned out to be 178. Further, the figures for the Ki in assay [2] and in assay [3] were 0.023 nM and 4.1 nM, respectively.
For the compound `c1cncc(N2CC3CC(C2)N3)c1`, the Ratio Ki in assay [1] was determined as 24.3. For the same compound, the values for the Ki in assay [2] and in assay [3] were 0.056 nM and 1.36 nM, respectively.
The like results for `Clc1ccc(N2CC3CC(C2)N3)nn1` were, in that order, 149, 0.168 nM and 25 nM.
For `O=[N+]([O-])c1ccc(N2CC3CC(C2)N3)cc1`, the Ratio Ki in assay [1] was found to be 23300. In addition, the Ki in assay [2] came to 1.2 nM; in assay [3], 28000 nM.
Regarding `Brc1ccc(N2CC3CC(C2)N3)cn1`, in assay [1], the Ratio Ki is 1300. Moreover, the inhibition constant (Ki) in assay [2] was 0.039 nM; in assay [3], 50.5 nM.
The like results for `CN1C2CC1CN(c1ccc(Cl)nc1)C2` were, in that order, 46.5, 0.43 nM and 20 nM.
